One data set has as its target CYP2C9 (Homo sapiens, UniProt P11712). The data set can be described thus: CYP2C9 inhibition in human liver microsomes. Type of data set: in vitro ADME. An outline of the steps: (§1)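 Pooled human liver microsomes were incubated with standard CYP-selective substrates, with and without test compound at 0.03–100 μM. Standard selective inhibitors for each isoform ran in parallel as positive controls. Read-out was IC50. For CYP3A4 only, time-dependent inhibition was also tested after 30 min preincubation, using midazolam and testosterone as substrates.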

A further data set deals with T1, CYP2C8 (Homo sapiens, UniProt P10632).
T1 sequence (P10632 1-490): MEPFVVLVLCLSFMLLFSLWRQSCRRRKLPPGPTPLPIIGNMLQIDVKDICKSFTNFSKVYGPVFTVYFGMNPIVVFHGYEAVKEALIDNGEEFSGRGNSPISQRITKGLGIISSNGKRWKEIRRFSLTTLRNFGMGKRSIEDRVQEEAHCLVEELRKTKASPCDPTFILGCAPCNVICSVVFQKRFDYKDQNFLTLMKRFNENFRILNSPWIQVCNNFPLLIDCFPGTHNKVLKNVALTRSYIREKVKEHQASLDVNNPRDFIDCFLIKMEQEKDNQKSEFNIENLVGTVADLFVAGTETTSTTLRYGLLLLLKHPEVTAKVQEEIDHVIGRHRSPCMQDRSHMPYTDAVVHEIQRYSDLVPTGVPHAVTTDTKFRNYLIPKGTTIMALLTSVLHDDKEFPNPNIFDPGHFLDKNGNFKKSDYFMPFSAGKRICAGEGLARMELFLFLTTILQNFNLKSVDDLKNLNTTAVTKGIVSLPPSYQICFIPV
The data set can be described thus: CYP2C8 inhibition in human liver microsomes. The class given is in vitro ADME. The essentials:
as §1

The next data set concerns the target T2, CYP2B6 (Homo sapiens, UniProt P20813).
T2 sequence (P20813 1-491): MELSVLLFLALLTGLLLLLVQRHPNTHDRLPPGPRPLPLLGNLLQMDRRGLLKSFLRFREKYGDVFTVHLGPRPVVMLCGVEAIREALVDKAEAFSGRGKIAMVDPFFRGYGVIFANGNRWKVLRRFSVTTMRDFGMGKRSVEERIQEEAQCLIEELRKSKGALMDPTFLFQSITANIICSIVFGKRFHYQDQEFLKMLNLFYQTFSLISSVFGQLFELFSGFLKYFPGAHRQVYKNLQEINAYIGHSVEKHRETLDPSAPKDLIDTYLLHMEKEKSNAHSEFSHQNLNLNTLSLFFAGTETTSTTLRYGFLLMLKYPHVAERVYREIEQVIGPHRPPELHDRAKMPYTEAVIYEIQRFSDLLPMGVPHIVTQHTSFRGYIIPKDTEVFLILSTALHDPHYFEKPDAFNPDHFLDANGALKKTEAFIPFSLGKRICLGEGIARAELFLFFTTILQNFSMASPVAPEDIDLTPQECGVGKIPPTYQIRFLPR
In words: biochemical. The class given is in vitro ADME.

The target of another data set is OAT3 (Homo sapiens, UniProt Q8TCC7). The data set can be described thus: OAT3 uptake inhibition in transfected HEK cells. The class given is in vitro ADME. An outline of the steps:
(§2)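 HEK cells overexpressing NTCP, OAT1, OAT3, OATP2B1, OCT1 or OCT2 were incubated with probe substrate. Pairs were estrone 3-sulfate/cyclosporin A (NTCP), PAH/probenecid (OAT1), furosemide/probenecid (OAT3), estrone 3-sulfate/glibenclamide (OATP2B1), 3H-MPP+/decynium 22 (OCT1) and 3H-MPP+/imipramine (OCT2). IC50 was determined with and without test compound, at ≤50 µM for the parent and ≤10 µM for the metabolite.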

The target of the next data set is T3, OCT1 (Homo sapiens, UniProt O15245).
T3 sequence (O15245 1-554): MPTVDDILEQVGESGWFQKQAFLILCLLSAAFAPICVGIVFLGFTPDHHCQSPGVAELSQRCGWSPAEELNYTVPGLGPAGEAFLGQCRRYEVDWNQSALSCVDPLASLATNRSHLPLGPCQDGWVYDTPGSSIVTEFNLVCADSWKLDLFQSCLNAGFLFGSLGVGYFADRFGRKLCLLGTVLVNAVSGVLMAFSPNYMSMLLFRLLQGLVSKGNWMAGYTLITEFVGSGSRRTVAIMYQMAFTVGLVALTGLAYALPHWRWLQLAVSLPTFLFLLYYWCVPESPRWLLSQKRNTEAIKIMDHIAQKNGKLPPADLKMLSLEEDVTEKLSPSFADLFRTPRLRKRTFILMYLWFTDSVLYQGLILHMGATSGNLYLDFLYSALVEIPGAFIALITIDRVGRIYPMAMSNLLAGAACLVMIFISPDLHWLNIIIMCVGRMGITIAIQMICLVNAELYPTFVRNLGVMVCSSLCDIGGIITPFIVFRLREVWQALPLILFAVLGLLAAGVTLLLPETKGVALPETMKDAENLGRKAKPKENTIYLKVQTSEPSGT
In words: Cellular uptake in OCT1-transfected HEK cells. Type of data set: in vitro ADME. To be noted: not affected by decynium-22. The essentials:
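Cellular uptake of test compound was measured in HEK cells transfected to overexpress OATP1B1, OATP1B3 or OCT1. Vector-control cells were run in parallel. Standard inhibitors and probe substrates were included; decynium-22 served as OCT1 inhibitor, rifamycin as OATP inhibitor.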

The target in a further data set is MATE2-K (Homo sapiens, UniProt Q86VL8). The data set can be described thus: MATE2-K inhibition in transfected HEK cells. The class given is in vitro ADME. An outline of the steps: (§3)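 HEK cells were transfected with MRP2, MATE1 or MATE2-K. Pairs were CDCF/benzbromarone (MRP2), metformin/cimetidine (MATE1) and metformin/pyrimethamine (MATE2-K). Probe transport was assessed with and without test compound, and IC50 was determined.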

Data set [1] relates to CYP3A4. In words: CYP3A4 induction in primary-cultured human hepatocytes. Type of data set: in vitro ADME. The conditions noted are these: for induction of CYP3A4 enzymatic activity: three donors, 3 days dosing, 0.005–10 mg/l.
In a further data set the target is MATE1 (Homo sapiens, UniProt Q96FL8). The data set can be described thus: MATE1 inhibition in transfected HEK cells. Type of data set: in vitro ADME. The essentials:
as §3

The subject of data set [2] is CYP3A4. The data set can be described thus: Relative induction score. The arrangement: species or system human. The conditions noted are these: sensitive CYP3A4 substrate midazolam. The essentials: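 The relative induction score (RIS) method was applied to CYP3A4 induction data from hepatocytes of three donors treated for 3 days. Strong, moderate and weak reference inducers (rifampicin, bosentan, pioglitazone) served as calibrators for estimating clinical DDI risk.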

The target in the next data set is OCT2 (Homo sapiens, UniProt O15244). The data set can be described thus: OCT2 uptake inhibition in transfected HEK cells. The class given is in vitro ADME. An outline of the steps:
as §2

The next data set concerns the target OAT1 (Homo sapiens, UniProt Q4U2R8). In words: OAT1 uptake inhibition in transfected HEK cells. Type of data set: in vitro ADME. The essentials: as §2
The target of another data set is MRP2 (Homo sapiens, UniProt Q92887). The data set can be described thus: MRP2 inhibition in transfected HEK cells. The class given is in vitro ADME. An outline of the steps: as §3
Data set [3] has as its target CYP3A4 (Homo sapiens, UniProt P08684). In words: CYP3A4 inhibition in human liver microsomes. Type of data set: in vitro ADME. An outline of the steps:
as §1
A general note: Liver microsomes are vesicles of endoplasmic reticulum, rich in cytochrome P450 enzymes.

The mark [4] stands for this setting: read-out: IC50, CYP3A4 (with pre-incubation), human liver microsomes, substrate midazolam, 30 min pre-incubation.
Setting [5] is: read-out: IC50, CYP3A4 (with pre-incubation), human liver microsomes, substrate testosterone, 30 min pre-incubation.

Read-outs that look alike come from different tables or passages of the source.

Chain of CYP3A4 (Homo sapiens, UniProt P08684) (P08684 whole entry): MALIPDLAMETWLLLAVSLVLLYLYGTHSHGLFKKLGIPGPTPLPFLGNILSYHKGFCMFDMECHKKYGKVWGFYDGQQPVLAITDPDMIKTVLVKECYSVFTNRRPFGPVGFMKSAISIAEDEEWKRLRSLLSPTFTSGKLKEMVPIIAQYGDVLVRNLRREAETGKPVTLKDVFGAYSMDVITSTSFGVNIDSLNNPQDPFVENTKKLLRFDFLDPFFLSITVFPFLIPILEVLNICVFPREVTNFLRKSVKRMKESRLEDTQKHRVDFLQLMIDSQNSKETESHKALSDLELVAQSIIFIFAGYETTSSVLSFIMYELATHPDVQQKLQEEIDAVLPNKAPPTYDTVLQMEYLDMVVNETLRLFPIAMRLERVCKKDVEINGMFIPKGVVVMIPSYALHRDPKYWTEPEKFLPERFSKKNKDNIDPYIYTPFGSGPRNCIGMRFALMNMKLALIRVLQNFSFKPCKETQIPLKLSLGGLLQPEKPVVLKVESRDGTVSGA
Chain of MRP2 (Q92887 whole entry): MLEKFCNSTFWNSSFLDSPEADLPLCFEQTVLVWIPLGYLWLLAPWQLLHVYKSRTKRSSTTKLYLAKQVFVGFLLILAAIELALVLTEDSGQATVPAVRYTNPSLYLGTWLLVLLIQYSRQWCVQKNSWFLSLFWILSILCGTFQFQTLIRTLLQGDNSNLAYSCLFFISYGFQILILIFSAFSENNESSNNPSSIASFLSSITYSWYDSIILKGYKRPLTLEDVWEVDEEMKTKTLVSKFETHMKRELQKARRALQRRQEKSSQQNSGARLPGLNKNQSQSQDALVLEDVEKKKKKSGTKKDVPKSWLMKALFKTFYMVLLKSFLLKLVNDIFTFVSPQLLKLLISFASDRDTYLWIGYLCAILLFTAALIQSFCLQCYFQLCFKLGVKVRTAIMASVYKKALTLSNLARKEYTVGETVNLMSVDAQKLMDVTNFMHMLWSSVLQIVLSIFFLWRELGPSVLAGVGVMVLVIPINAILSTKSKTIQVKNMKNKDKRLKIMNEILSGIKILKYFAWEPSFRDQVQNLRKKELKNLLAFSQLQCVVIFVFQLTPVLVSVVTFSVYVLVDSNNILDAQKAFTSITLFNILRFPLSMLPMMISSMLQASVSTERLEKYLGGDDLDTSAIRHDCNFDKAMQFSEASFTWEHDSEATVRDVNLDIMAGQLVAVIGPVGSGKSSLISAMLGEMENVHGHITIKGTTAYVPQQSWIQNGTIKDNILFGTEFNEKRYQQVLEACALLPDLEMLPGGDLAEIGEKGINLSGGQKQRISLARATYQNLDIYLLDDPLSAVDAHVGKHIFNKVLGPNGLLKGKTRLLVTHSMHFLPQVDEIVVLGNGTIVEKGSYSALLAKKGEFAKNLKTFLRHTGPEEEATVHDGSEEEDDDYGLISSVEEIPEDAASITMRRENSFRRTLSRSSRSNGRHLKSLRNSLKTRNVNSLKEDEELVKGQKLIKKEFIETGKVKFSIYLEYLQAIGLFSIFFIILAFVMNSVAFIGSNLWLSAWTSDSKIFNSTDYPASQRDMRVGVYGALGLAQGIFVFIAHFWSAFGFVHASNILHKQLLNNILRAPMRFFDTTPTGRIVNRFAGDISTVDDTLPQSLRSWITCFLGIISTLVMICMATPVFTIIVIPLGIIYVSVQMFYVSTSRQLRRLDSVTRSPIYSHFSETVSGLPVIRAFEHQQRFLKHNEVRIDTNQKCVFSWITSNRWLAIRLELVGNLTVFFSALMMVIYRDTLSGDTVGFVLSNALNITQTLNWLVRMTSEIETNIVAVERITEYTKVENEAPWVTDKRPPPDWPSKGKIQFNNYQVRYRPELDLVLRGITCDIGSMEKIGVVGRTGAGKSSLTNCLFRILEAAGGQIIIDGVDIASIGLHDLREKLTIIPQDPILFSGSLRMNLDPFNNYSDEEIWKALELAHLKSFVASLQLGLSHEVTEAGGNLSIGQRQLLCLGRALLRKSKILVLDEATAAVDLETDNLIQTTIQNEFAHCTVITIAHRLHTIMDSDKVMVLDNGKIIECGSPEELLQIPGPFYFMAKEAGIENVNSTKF
Chain of OAT3 (Q8TCC7 whole entry): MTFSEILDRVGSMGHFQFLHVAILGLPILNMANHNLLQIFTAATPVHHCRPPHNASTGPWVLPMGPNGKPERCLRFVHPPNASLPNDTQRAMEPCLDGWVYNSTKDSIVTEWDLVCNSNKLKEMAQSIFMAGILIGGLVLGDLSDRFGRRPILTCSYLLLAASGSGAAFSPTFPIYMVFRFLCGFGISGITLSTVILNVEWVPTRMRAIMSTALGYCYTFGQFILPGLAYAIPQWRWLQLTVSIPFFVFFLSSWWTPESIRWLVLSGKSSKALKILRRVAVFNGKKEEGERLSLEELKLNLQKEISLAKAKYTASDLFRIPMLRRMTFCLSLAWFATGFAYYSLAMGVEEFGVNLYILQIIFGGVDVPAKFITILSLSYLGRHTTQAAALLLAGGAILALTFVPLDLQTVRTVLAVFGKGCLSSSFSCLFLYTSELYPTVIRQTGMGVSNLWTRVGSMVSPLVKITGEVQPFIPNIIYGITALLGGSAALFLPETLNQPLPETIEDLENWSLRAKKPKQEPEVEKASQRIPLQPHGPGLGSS
Chain of MATE1 (Q96FL8 whole entry): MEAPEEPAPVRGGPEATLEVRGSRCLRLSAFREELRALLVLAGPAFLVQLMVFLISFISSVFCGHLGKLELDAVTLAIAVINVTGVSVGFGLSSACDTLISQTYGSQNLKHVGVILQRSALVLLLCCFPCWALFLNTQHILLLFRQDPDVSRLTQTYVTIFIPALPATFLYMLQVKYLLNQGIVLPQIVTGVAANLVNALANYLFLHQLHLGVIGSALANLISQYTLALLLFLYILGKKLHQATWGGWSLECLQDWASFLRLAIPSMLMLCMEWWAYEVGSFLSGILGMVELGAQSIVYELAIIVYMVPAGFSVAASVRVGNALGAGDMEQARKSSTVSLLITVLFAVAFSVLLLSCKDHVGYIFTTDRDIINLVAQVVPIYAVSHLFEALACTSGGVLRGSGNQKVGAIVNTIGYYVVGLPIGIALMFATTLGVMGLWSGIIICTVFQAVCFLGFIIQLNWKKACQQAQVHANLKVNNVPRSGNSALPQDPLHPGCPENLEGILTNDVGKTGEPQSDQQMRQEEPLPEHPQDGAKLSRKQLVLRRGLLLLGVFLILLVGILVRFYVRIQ
Chain of CYP2C9 (P11712 whole entry, canonical isoform): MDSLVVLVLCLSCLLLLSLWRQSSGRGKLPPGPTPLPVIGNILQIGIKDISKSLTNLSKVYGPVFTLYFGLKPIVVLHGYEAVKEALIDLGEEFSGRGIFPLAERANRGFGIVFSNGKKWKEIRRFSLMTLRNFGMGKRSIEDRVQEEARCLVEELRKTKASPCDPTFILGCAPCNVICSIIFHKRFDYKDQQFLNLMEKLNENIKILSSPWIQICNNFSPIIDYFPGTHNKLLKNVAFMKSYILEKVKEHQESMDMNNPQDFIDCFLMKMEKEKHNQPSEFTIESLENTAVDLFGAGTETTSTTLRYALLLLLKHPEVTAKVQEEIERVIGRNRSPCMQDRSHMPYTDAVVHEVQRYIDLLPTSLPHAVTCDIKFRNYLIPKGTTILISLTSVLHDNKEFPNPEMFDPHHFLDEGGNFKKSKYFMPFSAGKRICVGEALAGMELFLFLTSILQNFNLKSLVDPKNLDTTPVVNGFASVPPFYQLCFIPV
Chain of MATE2-K (Q86VL8 1-566 isoform Q86VL8-3): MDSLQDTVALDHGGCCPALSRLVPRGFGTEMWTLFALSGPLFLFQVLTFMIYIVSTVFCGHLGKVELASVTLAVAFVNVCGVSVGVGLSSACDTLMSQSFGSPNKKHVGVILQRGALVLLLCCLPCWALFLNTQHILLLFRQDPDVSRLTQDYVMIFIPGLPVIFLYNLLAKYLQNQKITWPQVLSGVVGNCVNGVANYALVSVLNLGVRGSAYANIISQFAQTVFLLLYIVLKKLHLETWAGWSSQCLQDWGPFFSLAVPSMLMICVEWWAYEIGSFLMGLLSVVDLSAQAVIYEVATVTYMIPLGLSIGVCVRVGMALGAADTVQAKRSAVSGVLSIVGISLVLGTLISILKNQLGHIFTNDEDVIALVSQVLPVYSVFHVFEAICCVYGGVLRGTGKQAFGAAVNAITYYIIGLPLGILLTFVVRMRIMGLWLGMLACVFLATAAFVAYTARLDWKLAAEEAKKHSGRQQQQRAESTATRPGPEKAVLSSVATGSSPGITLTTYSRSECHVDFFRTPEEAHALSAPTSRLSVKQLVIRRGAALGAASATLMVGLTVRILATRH
Chain of OCT2 (O15244 whole entry): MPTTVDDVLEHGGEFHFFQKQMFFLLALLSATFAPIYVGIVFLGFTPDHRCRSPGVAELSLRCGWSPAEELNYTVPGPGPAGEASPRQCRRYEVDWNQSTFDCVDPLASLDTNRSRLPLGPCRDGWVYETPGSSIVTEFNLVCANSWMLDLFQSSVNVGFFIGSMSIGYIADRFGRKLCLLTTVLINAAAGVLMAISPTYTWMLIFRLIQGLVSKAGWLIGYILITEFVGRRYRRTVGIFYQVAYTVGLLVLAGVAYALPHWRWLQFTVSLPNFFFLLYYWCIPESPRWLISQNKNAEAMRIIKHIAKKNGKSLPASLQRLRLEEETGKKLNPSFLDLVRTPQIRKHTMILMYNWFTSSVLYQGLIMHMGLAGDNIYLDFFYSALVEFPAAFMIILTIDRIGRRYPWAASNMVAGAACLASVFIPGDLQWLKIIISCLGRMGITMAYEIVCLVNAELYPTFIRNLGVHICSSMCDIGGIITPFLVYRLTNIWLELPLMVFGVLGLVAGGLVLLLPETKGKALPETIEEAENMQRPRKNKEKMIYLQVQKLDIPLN

For the molecule `CC(O)c1cc(C(=O)N[C@@H](C)Cn2ccc(-c3ccc(C#N)c(Cl)c3)n2)[nH]n1` (some centres unmarked) [Darolutamide, darolutamide], the IC50 is 30.3 µM against CYP2C9; more than 100 µM against CYP2C8; more than 100 µM against CYP2B6; 4.5 µM at OAT3; 9.5 µM against MATE2-K; 32.3 µM against MATE1. For the same molecule, the concentration for half-maximal inhibition (IC50) at OCT2 is more than 50 µM; against OAT1 it was more than 50 µM; against MRP2, more than 50 µM; at CYP3A4 [3], more than 100 µM; on CYP3A4 [3] (setting [4]), more than 100 µM; on CYP3A4 [3] (setting [5]) it was more than 100 µM. Further, the “uptake in OCT1-transfected HEK cells” value at OCT1 was “no uptake”. The “CYP3A4 induction as % of rifampicin response” value in the data set on CYP3A4 [1] is 28%. The “induction of CYP3A4 enzymatic activity” value in the data set on CYP3A4 [1] was not above 5.3 fold. Besides, the “Overall assessment of CYP3A4 induction (RIS method)” value in the data set with CYP3A4 [2] was “moderate-to-strong inducers”.
For the molecule `CC(=O)c1cc(C(=O)N[C@@H](C)Cn2ccc(-c3ccc(C#N)c(Cl)c3)n2)[nH]n1` [Keto-darolutamide, keto-darolutamide], the concentration for half-maximal inhibition (IC50) on CYP2C9 (read-out: IC50, CYP2C9, human liver microsomes, substrate diclofenac) is 9.6 µM; on CYP2C8 (read-out: IC50, CYP2C8, human liver microsomes, substrate paclitaxel), 48.6 µM; at CYP2B6 (read-out: IC50, CYP2B6, human liver microsomes, substrate bupropion), 54.2 µM; on OAT3 (read-out: IC50, OAT3, HEK cells, substrate furosemide, reference probenecid), more than 2 µM; on MATE2-K (read-out: IC50, MATE2 K, HEK cells, substrate metformin, reference pyrimethamine) it was 3 µM; at MATE1 (read-out: IC50, MATE1, HEK cells, substrate metformin, reference cimetidine) it was more than 10 µM. The concentration for half-maximal inhibition (IC50) at OCT2 (read-out: IC50, OCT2, HEK cells, substrate 3H-MPP+, reference imipramine) was more than 2 µM; on OAT1 (read-out: IC50, OAT1, HEK cells, substrate PAH, reference probenecid) it was more than 2 µM; on MRP2 (read-out: IC50, MRP2, HEK cells, substrate CDCF, reference benzbromarone), more than 10 µM; at CYP3A4 [3] (setting [4]), more than 50 µM; at CYP3A4 [3] (setting [5]), more than 50 µM; at CYP3A4 [3] (read-out: IC50, CYP3A4, human liver microsomes, substrate midazolam) it was more than 50 µM. For the same molecule, on CYP3A4 [3] (read-out: IC50, CYP3A4, human liver microsomes, substrate testosterone), the IC50 is more than 50 µM. The “uptake in OCT1-transfected HEK cells” value on OCT1 is “no uptake”. Also, the “induction of CYP3A4 enzymatic activity” value in the data set with CYP3A4 [1] is reported as not above 5.4 fold. Moreover, the “Overall assessment of CYP3A4 induction (RIS method)” value with CYP3A4 [2] is given as “weak-to-moderate inducer”.

As usually defined, the IC50 is the concentration needed to halve the response being measured.

The values are drawn from publication PMC6828636 (European Journal of Drug Metabolism and Pharmacokinetics, 2019).
